Test results: ChEMBL document CHEMBL4390640, “Design of N-Benzoxaborole Benzofuran GSK8175-Optimization of Human Pharmacokinetics Inspired by Metabolites of a Failed Clinical HCV Inhibitor” (J Med Chem, 2019); call rule not given here

Tests used:
[1] = target: Cytochrome P450 2C19 (Homo sapiens, UniProt P33261); assay: Inhibition of CYP2C19 in human liver microsomes using mephenytoin as substrate preincubated for 10 mins followed by NADPH addition and measured by LC-MS/MS analysis; type: ADME
[2] = Blood clearance in rat at 1 mg/kg, iv by LC-MS/MS analysis; type: ADME, organism-based; conditions: whole blood
Summary of the method: (§1)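 Rat and dog received a single i.v. dose of 1 mg/kg in DMSO/20% hydroxypropyl-β-cyclodextrin (10/90), pH adjusted. Clearance was taken from blood or plasma concentration–time profiles.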

[3] = target: T1, Cytochrome P450 3A4 (Homo sapiens, UniProt P08684); assay: Inhibition of CYP3A4 in human liver microsomes using nifedipine as substrate preincubated for 7 mins followed by NADPH addition and measured by LC-MS/MS analysis; type: ADME
[4] = Half life in human assessed as 5-cyclopropyl-2-(4-fluorophenyl)-N-methyl-6-(methylsulfonamido)benzofuran-3-carboxamide level; type: ADME
[5] = Oral bioavailability in rat at 5 mg/kg by LC-MS/MS analysis; type: ADME, organism-based; conditions: in vivo
[6] = target: T1, Cytochrome P450 3A4; assay: Inhibition of CYP3A4 in human liver microsomes using atorvastatin as substrate preincubated for 7 mins followed by NADPH addition and measured by LC-MS/MS analysis; type: ADME
[7] = target: Cytochrome P450 2C9 (Homo sapiens, UniProt P11712); assay: Inhibition of CYP2C9 in human liver microsomes using diclofenac as substrate preincubated for 10 mins followed by NADPH addition and measured by LC-MS/MS analysis; type: ADME
[8] = Blood clearance in Beagle dog at 1 mg/kg, iv by LC-MS/MS analysis relative to hepatic blood flow; type: ADME, organism-based, Canis lupus familiaris; conditions: in vivo
Summary of the method: (§2)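 Clearance expressed as a percentage of liver blood flow: compound blood or plasma clearance after i.v. dosing divided by the hepatic blood flow of that species.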

[9] = Volume of distribution at steady state in rat at 1 mg/kg, iv by LC-MS/MS analysis; type: ADME, organism-based; conditions: in vivo, read-out: Vdss
[10] = AUC in rat at 5 mg/kg, po by LC-MS/MS analysis; type: ADME, organism-based; conditions: in vivo
[11] = Clearance in rat at 1 mg/kg, iv by LC-MS/MS analysis; type: ADME, organism-based; conditions: in vivo
[12] = tested on: Hepatitis C virus; assay: Antiviral activity against HCV genotype1 infected in human assessed as reduction in plasma viral RNA level at 420 mg, po administered as single dose; type: functional, Hepacivirus hominis, genotype 1
[13] = Plasma clearance in CD1 mouse at 1 mg/kg, iv by LC-MS/MS analysis relative to hepatic blood flow; type: ADME, organism-based; conditions: in vivo; summary of the method: as §2
[14] = Half life in human hepatocytes at 0.5 uM by LC-MS/MS analysis; type: ADME, cell-based, Hepatocyte
Summary of the method: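 Cryopreserved human hepatocytes were incubated with compound for up to 2 h, and metabolic turnover was followed to estimate half-life.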

[15] = Blood clearance in rat at 1 mg/kg, iv by LC-MS/MS analysis relative to hepatic blood flow; type: ADME, organism-based; conditions: in vivo; summary of the method: as §2
[16] = Half life in rat at 1 mg/kg, iv by LC-MS/MS analysis; type: ADME, organism-based; conditions: in vivo
[17] = target: T1, Cytochrome P450 3A4; assay: Inhibition of CYP3A4 in human liver microsomes using midazolam as substrate preincubated for 7 mins followed by NADPH addition and measured by LC-MS/MS analysis; type: ADME
[18] = Plasma clearance in cynomolgus monkey at 1 mg/kg, iv by LC-MS/MS analysis relative to hepatic blood flow; type: ADME, organism-based, Macaca fascicularis; conditions: in vivo; summary of the method: as §2
[19] = Plasma clearance in cynomolgus monkey at 1 mg/kg, iv by LC-MS/MS analysis; type: ADME, organism-based, Macaca fascicularis
[20] = Blood clearance in Beagle dog at 1 mg/kg, iv by LC-MS/MS analysis; type: ADME, organism-based, Canis lupus familiaris; conditions: whole blood; summary of the method: as §1
[21] = target: Cytochrome P450 2D6 (Homo sapiens, UniProt P10635); assay: Inhibition of CYP2D6 in human liver microsomes at 0.033 to 33 uM using bufuralol as substrate preincubated for 10 mins followed by NADPH addition and measured by LC-MS/MS analysis; type: ADME
[22] = Blood clearance in CD1 mouse at 1 mg/kg, iv by LC-MS/MS analysis; type: ADME, organism-based; conditions: whole blood
[23] = Blood clearance in cynomolgus monkey at 1 mg/kg, iv by LC-MS/MS analysis relative to hepatic blood flow; type: ADME, organism-based, Macaca fascicularis; conditions: in vivo; summary of the method: as §2
[24] = target: Voltage-gated inwardly rectifying potassium channel KCNH2 (Homo sapiens, UniProt Q12809); assay: Inhibition of human ERG by patch clamp electrophysiology method
Summary of the method: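 hERG activity was measured by patch-clamp electrophysiology as the reduction in channel current caused by the compound, giving an IC50.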

[25] = target: T2, Cytochrome P450 1A2 (Homo sapiens, UniProt P05177); assay: Inhibition of CYP1A2 in human liver microsomes at 0.033 to 33 uM using phenacetin as substrate preincubated for 10 mins followed by NADPH addition and measured by LC-MS/MS analysis; type: ADME
T2 sequence (P05177 whole entry): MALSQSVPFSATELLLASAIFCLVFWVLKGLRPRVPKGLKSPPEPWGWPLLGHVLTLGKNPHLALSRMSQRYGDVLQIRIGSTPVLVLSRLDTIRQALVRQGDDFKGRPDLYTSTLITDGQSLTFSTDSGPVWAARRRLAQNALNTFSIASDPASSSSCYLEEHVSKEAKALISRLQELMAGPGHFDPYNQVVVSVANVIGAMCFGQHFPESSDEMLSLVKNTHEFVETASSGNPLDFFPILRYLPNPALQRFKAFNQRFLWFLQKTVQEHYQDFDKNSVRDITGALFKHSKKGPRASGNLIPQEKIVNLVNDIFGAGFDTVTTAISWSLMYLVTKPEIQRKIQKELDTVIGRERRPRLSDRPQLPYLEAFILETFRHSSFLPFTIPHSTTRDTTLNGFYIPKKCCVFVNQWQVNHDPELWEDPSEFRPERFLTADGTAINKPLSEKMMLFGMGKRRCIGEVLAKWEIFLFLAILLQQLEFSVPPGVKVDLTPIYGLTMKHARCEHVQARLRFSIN

[26] = Blood clearance in CD1 mouse at 1 mg/kg, iv by LC-MS/MS analysis relative to hepatic blood flow; type: ADME, organism-based; conditions: in vivo; summary of the method: as §2
[27] = Half life in rat hepatocytes at 0.5 uM by LC-MS/MS analysis; type: ADME, cell-based, Hepatocyte

T1 sequence (P08684 whole entry): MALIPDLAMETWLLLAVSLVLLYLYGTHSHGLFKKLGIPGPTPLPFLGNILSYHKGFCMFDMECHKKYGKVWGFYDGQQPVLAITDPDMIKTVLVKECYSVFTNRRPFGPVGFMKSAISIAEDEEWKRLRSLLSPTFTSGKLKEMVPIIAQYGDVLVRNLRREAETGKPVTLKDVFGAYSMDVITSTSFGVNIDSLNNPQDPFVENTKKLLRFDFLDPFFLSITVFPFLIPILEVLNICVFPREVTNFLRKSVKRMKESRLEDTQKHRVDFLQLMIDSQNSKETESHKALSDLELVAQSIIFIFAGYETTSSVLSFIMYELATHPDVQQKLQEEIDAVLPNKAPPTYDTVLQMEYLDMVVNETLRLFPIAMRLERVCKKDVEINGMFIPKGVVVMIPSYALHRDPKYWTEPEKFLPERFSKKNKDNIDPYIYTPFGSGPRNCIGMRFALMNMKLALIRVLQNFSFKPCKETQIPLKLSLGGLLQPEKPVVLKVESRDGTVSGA
Chain of Cytochrome P450 2C9 (P11712 whole entry): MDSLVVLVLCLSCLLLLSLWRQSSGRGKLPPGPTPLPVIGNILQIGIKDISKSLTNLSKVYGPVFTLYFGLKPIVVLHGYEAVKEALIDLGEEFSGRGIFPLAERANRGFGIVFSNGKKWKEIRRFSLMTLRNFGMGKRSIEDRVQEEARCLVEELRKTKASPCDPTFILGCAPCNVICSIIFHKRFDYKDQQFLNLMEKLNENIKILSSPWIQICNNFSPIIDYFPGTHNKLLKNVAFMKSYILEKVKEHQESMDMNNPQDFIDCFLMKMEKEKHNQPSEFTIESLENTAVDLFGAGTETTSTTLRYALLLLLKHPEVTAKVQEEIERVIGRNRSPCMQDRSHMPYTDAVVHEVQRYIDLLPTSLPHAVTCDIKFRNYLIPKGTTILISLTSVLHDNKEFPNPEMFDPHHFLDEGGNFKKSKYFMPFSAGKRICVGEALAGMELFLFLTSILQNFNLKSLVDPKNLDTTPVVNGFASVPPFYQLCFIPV
Chain of Cytochrome P450 2C19 (P33261 whole entry): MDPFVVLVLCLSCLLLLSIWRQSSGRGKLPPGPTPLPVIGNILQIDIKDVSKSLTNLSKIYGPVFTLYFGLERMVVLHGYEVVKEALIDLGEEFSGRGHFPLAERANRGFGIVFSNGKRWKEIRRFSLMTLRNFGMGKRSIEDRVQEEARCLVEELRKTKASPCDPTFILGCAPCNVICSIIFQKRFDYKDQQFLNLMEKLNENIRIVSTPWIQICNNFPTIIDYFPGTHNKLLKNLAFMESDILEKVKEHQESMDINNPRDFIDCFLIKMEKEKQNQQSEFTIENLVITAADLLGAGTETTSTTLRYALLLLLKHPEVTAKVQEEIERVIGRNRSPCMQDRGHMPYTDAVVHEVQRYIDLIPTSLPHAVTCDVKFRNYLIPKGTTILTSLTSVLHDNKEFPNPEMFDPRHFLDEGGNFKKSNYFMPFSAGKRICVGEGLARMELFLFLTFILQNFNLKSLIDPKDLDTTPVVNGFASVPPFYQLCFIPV
Chain of Voltage-gated inwardly rectifying potassium channel KCNH2 (Q12809 whole entry): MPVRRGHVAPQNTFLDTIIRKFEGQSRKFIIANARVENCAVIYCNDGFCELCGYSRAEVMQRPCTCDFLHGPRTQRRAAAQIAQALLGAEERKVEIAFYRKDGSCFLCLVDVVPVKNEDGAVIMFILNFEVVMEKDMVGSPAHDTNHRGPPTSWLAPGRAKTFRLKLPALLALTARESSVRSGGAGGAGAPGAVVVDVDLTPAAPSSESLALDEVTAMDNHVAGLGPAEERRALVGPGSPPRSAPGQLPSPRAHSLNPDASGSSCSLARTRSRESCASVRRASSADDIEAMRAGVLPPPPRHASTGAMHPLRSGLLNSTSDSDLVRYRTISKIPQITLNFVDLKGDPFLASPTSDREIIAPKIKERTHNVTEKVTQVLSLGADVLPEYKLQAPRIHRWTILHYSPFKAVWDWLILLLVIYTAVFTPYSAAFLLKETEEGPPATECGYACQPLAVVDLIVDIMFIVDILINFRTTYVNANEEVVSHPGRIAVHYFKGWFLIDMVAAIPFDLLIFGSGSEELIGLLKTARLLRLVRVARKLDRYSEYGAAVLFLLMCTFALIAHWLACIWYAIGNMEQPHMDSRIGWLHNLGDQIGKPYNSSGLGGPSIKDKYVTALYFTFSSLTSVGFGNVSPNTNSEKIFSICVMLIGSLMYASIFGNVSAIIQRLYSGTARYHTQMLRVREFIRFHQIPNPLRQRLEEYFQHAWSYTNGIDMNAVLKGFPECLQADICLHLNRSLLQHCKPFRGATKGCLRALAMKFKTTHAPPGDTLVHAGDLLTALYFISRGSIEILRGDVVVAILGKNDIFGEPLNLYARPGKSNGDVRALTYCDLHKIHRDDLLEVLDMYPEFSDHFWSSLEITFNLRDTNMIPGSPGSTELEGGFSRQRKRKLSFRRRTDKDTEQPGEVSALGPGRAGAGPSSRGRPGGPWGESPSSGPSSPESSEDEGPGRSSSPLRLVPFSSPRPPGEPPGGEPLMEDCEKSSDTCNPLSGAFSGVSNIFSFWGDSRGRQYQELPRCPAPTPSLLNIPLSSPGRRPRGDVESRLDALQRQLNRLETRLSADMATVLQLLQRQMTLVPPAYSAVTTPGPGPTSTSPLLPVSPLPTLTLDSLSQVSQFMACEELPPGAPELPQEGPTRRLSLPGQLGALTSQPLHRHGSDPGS
Chain of Cytochrome P450 2D6 (P10635 whole entry): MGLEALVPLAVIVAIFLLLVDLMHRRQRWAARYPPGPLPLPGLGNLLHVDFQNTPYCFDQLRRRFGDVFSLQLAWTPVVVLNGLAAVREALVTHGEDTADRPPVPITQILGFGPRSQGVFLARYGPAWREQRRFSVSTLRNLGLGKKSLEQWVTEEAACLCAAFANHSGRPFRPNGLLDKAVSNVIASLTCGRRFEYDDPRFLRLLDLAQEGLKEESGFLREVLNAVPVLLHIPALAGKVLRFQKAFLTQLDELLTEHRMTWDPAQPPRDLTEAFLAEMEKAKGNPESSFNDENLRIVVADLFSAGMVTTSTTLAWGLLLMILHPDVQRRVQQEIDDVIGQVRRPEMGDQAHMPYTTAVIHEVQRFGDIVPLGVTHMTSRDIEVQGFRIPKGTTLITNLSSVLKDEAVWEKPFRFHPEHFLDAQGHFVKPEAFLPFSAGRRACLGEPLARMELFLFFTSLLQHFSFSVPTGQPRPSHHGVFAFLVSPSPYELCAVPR

With CNC(=O)c1c(-c2ccc(F)cc2)oc2cc(N(Cc3ccc(B(O)O)c(F)c3)S(C)(=O)=O)c(C3CC3)cc12 the IC50 [1] was 18 µM, the clearance [2] was 29 mL/min/kg and the IC50 [3] was 28 µM. The t1/2 [4] was 45 h, the bioavailability [5] was 23% and the IC50 [6] was 7.1 µM. For the same compound, the IC50 [7] was 4.9 µM, the CL [8] was 19% and the Vd [9] was 1.4 L/kg. For the same compound, the AUC [10] was 700 ng·h/mL, the clearance [11] was 29 mL/min/kg and the Activity [12] was 1.33 log10IU/ml. It also gave a CL [13] of 1.1%, a half-life at 0.5 µM [14] of 1 h and a CL [15] of 37%. It also gave a half-life [16] of 1 h, an IC50 [17] of over 33 µM and a CL [18] of 100%. The clearance [19] was 48 mL/min/kg and the clearance [20] was 11 mL/min/kg.
With CNC(=O)c1c(-c2ccc(F)cc2)oc2cc(-n3nccc3-c3ccc(B(O)O)c(F)c3)c(C3CC3)cc12 the IC50 [1] was 23 µM, the IC50 [3] was over 33 µM and the bioavailability [5] was 64%. The IC50 [6] was 2 µM, the IC50 [7] was 1.5 µM and the Vd [9] was 1.3 L/kg. The AUC [10] was 10000 ng·h/mL, the clearance [11] was 5.4 mL/min/kg and the half-life [16] was 3.4 h. For the same compound, the IC50 [17] was over 33 µM.
Compound CNC(=O)c1c(-c2ccc(F)cc2)oc2cc(-n3ncnc3-c3ccc(B(O)O)c(F)c3)c(C3CC3)cc12 has an IC50 [1] of 1.2 µM, an IC50 [3] of over 33 µM and a bioavailability [5] of 40%. The IC50 [6] was 8.9 µM, the IC50 [7] was 2.7 µM and the Vd [9] was 0.9 L/kg. It also gave an AUC [10] of 7600 ng·h/mL, a clearance [11] of 4.5 mL/min/kg and a half-life [16] of 2.6 h. For the same compound, the IC50 [17] was over 33 µM.
With CNC(=O)c1c(-c2ccc(F)cc2)oc2cc(N(c3cc(Cl)c4c(c3)COB4O)S(C)(=O)=O)c(C3CC3)cc12 the “inhibition (INH)” value [21] was “Active”, the IC50 [1] was over 33 µM and the clearance [22] was 0.7 mL/min/kg. For the same compound, the CL [23] was 13%, the IC50 [3] was over 33 µM and the IC50 [6] was over 33 µM. The IC50 [7] was 22 µM, the CL [8] was 2.1% and the Vd [9] was 0.9 L/kg. The AUC [10] was 5400 ng·h/mL, the IC50 [24] was 16 µM and the CL [15] was 8.9%. The “inhibition (INH)” value [25] was “Active”, the CL [26] was 0.6% and the half-life [16] was 2.8 h. The IC50 [17] was over 33 µM.
Work on CNC(=O)c1c(-c2ccc(F)cc2)oc2cc(N(c3ccc(B(O)O)c(Cl)c3)S(C)(=O)=O)c(C3CC3)cc12 yielded an IC50 [1] of 7.4 µM, an IC50 [3] of 8.1 µM and a bioavailability [5] of 27%. It also gave an IC50 [6] of 4.2 µM, an IC50 [7] of 2.6 µM and a Vd [9] of 1.1 L/kg. It also gave an AUC [10] of 4800 ng·h/mL, an IC50 [24] of 1.6 µM and a clearance [11] of 5.1 mL/min/kg. It also gave a half-life [16] of 3.7 h and an IC50 [17] of over 33 µM.
With CNC(=O)c1c(-c2ccc(F)cc2)oc2cc(N3C(=O)OC[C@@H]3c3ccc(B(O)O)c(F)c3)c(C3CC3)cc12 the bioavailability [5] was 8%, the Vd [9] was 1.3 L/kg and the AUC [10] was 280 ng·h/mL. The clearance [11] was 22 mL/min/kg and the half-life [16] was 1.2 h.
Compound CNC(=O)c1c(-c2ccc(F)cc2)oc2cc(N(C3CCc4c(B(O)O)cccc43)S(C)(=O)=O)c(C3CC3)cc12 (stereo not given) has a half-life at 0.5 µM [27] of 0.75 h, a bioavailability [5] of 4% and a Vd [9] of 3.5 L/kg. The AUC [10] was 40 ng·h/mL, the clearance [11] was 69 mL/min/kg and the t1/2 ([14]; 0.5 µM) was under 0.25 h. The half-life [16] was 1.1 h.
With CNC(=O)c1c(-c2ccc(F)cc2)oc2cc(N(Cc3ccc(B(O)O)cc3C(F)(F)F)S(C)(=O)=O)c(C3CC3)cc12 the clearance [11] was 3.5 mL/min/kg.
